Measured values: article PMC2094211 (Biochimica et Biophysica Acta. Molecular Basis of Disease, 2007)
Positions count from the first letter of the chain named. Square brackets hold non-standard residues; d marks the D form. Ends that are not written are not given here. * marks the point of attachment. Nle = CCCC[C@H](N)C(=O)O; For = O=C*

Tests used:
FPR R190/K192 [1] = target: T1, FPR R190/K192 (Homo sapiens, UniProt P21462, N192K); assay: FACScan analysis of ligand binding
T1 sequence (P21462 1-350 N192K): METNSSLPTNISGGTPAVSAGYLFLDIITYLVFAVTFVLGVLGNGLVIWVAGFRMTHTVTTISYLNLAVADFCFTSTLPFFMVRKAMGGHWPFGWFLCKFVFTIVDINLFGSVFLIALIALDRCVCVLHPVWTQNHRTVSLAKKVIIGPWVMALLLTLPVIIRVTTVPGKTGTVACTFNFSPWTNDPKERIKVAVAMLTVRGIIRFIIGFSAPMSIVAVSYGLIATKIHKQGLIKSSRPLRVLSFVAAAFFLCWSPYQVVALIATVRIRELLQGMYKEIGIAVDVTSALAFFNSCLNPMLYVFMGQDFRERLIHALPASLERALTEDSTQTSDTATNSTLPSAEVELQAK

FPR R190/K192 [2] = target: T1, FPR R190/K192; assay: Downregulation of surface FPR in CHO S cells; assay type: cell-based
How it was run: (§1)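 CHO S cells expressing the FPR variant were exposed to test compound (0.4% DMSO) in CHO-S-SFMII for 1 h at 37 °C. They were washed twice with cold phosphate buffer, then labeled 1 h at 4 °C with 50 nM formyl-Nle-Leu-Phe-Nle-Tyr-Lys-FITC in pH 7.4 buffer with Mg++, Ca++ and 5% FBS. Mean fluorescence was measured by FACScan, minus non-expressing cells.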

FPR W190/N192 [3] = target: T2, FPR W190/N192 (Homo sapiens, UniProt P21462, R190W); assay: Downregulation of surface FPR in CHO S cells; assay type: cell-based
T2 sequence (P21462 1-350 R190W): T1 sequence (P21462 1-350 N192K) with R190W, K192N
How it was run: as §1

FPR R190/N192 [4] = target: T3, FPR R190/N192 (Homo sapiens, UniProt P21462); assay: FACScan analysis of ligand binding
T3 sequence (P21462 1-350): T1 sequence (P21462 1-350 N192K) with K192N

FPR W190/N192 [5] = target: T2, FPR W190/N192; assay: FACScan analysis of ligand binding
FPR R190/N192 [6] = target: T3, FPR R190/N192; assay: Downregulation of surface FPR in CHO S cells; assay type: cell-based
How it was run: as §1

FPR W190/N192 [7] = target: T4, FPR W190/N192 (Homo sapiens, UniProt P21462); assay: FACS competition with formyl-Nle-Leu-Phe-Nle-Tyr-Lys-FITC
T4 chain: T1 sequence (P21462 1-350 N192K) with R190W, K192N

FPR R190/N192 [8] = target: T5, FPR R190/N192 (Homo sapiens, UniProt P21462); assay: as above
T5 chain: T1 sequence (P21462 1-350 N192K) with K192N

Ac-WEDWVGWI-NH2
Ki (FPR R190/K192 [1]; Ki for binding of peptides to R190/K192 FPR, ± SEM, vs 0.38 nM formyl-Nle-Leu-Phe-Nle-Tyr-Lys-FITC, 4 °C, 60 min): 1300 ± 300 nM
Inhibition of the downregulation with 300 nM formyl-Nle-Leu-Phe, R190/K192 (FPR R190/K192 [2]; 25 μM peptide, data not shown): ~50%
Inhibition of the downregulation with 300 nM formyl-Nle-Leu-Phe, W190/N192 (FPR W190/N192 [3]; 25 μM peptide, data not shown): ~50%
Ki (FPR R190/N192 [4]; Ki for binding of peptides to R190/N192 FPR, ± SEM, vs 0.38 nM formyl-Nle-Leu-Phe-Nle-Tyr-Lys-FITC, 4 °C, 60 min): 1300 ± 200 nM
Ki (FPR W190/N192 [5]): 2600 ± 400 nM
Inhibition of the downregulation with 300 nM formyl-Nle-Leu-Phe, R190/N192 (FPR R190/N192 [6]; 25 μM peptide, data not shown): ~50%

Ac-WEDAVGWI-NH2
Binding relative to WEDWVGWI, R190/K192 (FPR R190/K192 [1]; fold weaker): more than 10 fold
Binding relative to WEDWVGWI, R190/N192 (FPR R190/N192 [4]; fold weaker): more than 10 fold
Binding relative to WEDWVGWI, W190/N192 (FPR W190/N192 [5]; fold weaker): more than 10 fold

formyl-NleNleWED
Downregulation of surface receptor, R190/K192 (FPR R190/K192 [2]; concentrations up to 50 μM): very little downregulation
Downregulation of surface receptor, W190/N192 (FPR W190/N192 [3]; concentrations up to 50 μM): very little downregulation
Downregulation of surface receptor, R190/N192 (FPR R190/N192 [6]; concentrations up to 50 μM): very little downregulation

B1: formyl-NleNleWEDWVGWI (peptide)
chain: For-[Nle][Nle]WEDWVGWI
Ki (FPR W190/N192 [7]): 1000 nM

B2: WEDWVGWI (FIV GP-36 peptide) (peptide)
chain: Ac-WEDWVGWI-NH2
Ki (FPR R190/N192 [8]): 1300 nM

B3: formyl-NleNleWEDWVGWI (peptide)
chain: For-[Nle][Nle]WEDWVGWI
Ki (FPR R190/N192 [8]): 480 nM
